We go through 25 compounds from ChEMBL document CHEMBL1131442 (J Med Chem, 1998).

Assay [1] has as its target Cannabinoid receptor 2 (Mus musculus, UniProt P47936). The assay is described as follows: Binding affinity towards Cannabinoid receptor 2 from mouse spleen membranes using 0.8 nM [3H]CP-55940 as radioligand. Format: tissue-based. A digest of the protocol:
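Mouse spleen membranes, no PMSF pretreatment (amidase absent). Each well held ~30 μg membrane in TME (25 mM Tris-HCl, 5 mM MgCl2, 1 mM EDTA, pH 7.4) with 0.1% fatty acid-free BSA, 0.8 nM [3H]CP-55,940 and varied analogue concentrations, 1 h. Bound ligand was collected on GF/C filters and counted by scintillation.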

The target of assay [2] is T1, Cannabinoid receptor 1 (Rattus norvegicus, UniProt P20272). The experiment in a line: Binding affinity towards cannabinoid receptor 1 from rat forebrain membranes in the presence of phenylmethanesulfonylfluoride (PMSF) using 0.8 nM [3H]CP-55940 as radioligand. More on the design: species or system Membrane.
T1 sequence (P20272 whole entry): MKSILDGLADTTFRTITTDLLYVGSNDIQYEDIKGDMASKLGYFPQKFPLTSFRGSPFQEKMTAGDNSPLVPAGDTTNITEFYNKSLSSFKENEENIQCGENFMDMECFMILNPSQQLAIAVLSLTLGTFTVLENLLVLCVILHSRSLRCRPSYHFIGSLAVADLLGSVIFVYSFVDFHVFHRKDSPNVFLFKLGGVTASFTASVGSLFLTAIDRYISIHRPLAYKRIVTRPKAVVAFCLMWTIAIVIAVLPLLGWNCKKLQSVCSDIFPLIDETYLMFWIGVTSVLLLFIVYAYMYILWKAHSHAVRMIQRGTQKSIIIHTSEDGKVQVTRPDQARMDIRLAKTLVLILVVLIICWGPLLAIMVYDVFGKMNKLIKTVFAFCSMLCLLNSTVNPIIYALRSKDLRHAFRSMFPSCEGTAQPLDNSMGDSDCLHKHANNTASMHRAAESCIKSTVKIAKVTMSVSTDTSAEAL
Assay [3] concerns the target T1, Cannabinoid receptor 1. The experiment in a line: Binding affinity towards cannabinoid receptor 1 from rat forebrain membranes in the absence of phenylmethanesulfonylfluoride (PMSF) using 0.8 nM [3H]CP-55940 as radioligand. More on the design: species or system Membrane. The essentials:
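Rat forebrain membranes were used without PMSF treatment. Bound ligand was separated by filtration and counted by scintillation. IC50 from nonlinear regression was converted to Ki by Cheng–Prusoff.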

For assay [4], the species on record is Rattus norvegicus. The experiment in a line: Maximal stimulation of [35S]GTP-gamma-S, binding in rat microsomal membranes expressed as Emax. The assay is classed as functional. A digest of the protocol: (§1)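 Rat brain membranes (cerebellum removed) were sucrose-gradient purified. Membrane (40–50 μg protein) was incubated 1 h at 30 °C in 10 mM Tris, 100 mM NaCl, 5 mM MgCl2, 0.1% BSA with GDP, [35S]GTPγS and eight analogue concentrations. Nonspecific binding was defined with 10 μM GTPγS, and buffer alone set the baseline. Bound label was collected on GF/B filters and counted. Two experiments were run, each point in […].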
(In general: GTPγS is a poorly hydrolysed GTP analogue; its binding reports G protein activation.)

For assay [5], the species on record is Rattus norvegicus. The experiment in a line: Effective concentration required for stimulation of [35S]GTP-gamma-S, binding in rat microsomal membranes. Format: functional. A digest of the protocol: as §1
For assay [6], the species on record is Rattus norvegicus. The experiment in a line: Effective concentration required for stimulation of [35S]GTP-gamma-S, binding in rat microsomal membranes expressed as log EC50. The assay is classed as functional. A digest of the protocol: as §1

Each structure is given as a SMILES string.

Chain of Cannabinoid receptor 2 (P47936 whole entry): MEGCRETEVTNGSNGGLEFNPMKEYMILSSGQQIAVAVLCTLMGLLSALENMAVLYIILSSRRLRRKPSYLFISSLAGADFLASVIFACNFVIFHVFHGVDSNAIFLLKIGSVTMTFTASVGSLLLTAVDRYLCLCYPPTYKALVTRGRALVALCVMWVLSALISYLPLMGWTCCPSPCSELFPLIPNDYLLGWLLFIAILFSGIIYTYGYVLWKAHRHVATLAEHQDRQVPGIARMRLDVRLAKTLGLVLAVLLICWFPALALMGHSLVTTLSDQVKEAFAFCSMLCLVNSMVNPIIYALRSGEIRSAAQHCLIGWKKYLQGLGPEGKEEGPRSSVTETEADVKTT

In general, Ki refers to the equilibrium dissociation constant of an inhibitor or competing ligand from its target. Consider `CCCCC/C=C\C/C=C\CCCCCCCC1=NCCO1`, for which the Ki in assay [1] stood at 20 µM.
In general, Emax refers to the maximal effect, on the per cent scale that the assay sets. Usually EC50 stands for the concentration at which the effect is half-maximal. Low readings indicate higher potency in that assay, high ones lower potency in that assay. In the case of `CCCCC/C=C\C/C=C\C/C=C\C/C=C\CCCC(=O)NCCCl`, the values for the Ki in assay [2], in assay [3] and in assay [1] were 0.00529 µM, 3.4 µM and 0.195 µM, respectively. The Emax in assay [4] was 162%. For the same compound, the EC50 in assay [5] was 0.42 µM.
Take `Cc1c(C(=O)c2cccc3ccccc23)c2cccc3c2n1[C@H](CN1CCOCC1)CO3` [WIN-552122]: in assay [4], the maximal effect (Emax) turned out to be 150%. Moreover, the EC50 in assay [5] was 0.18 µM.
As to `CCCCC/C=C\C/C=C\C/C=C\C/C=C\CCCC(=O)NCC(F)(F)F`, the Ki in assay [2] came to 0.0362 µM; in assay [3], 2.38 µM; in assay [1], 0.718 µM.
Turning to `CCCCCCCC/C=C\CCCCCCCC1=NCCO1`, the Ki in assay [3] stood at 14 µM; in assay [1] it was 31 µM.
Turning to `C#CCNC(=O)CCC/C=C\C/C=C\C/C=C\C/C=C\CCCCC`, the values for the EC50 in assay [6] and in assay [5] were 20000 µM and 0.1 µM, respectively. The inhibitory constant (Ki) in assay [2] was found to be 0.0108 µM; in assay [3] it was 4.9 µM; in assay [1], 0.29 µM. The compound also displayed an Emax in assay [4] of 143%.
Regarding `CCCCC/C=C\C/C=C\C/C=C\C/C=C\CCCC(=O)N[C@H](C)CC`, the inhibition constant (Ki) in assay [2] is 0.0736 µM; in assay [3] it was 0.143 µM; in assay [1], 1.33 µM.
As for `CCCCC/C=C\C/C=C\C/C=C\C/C=C\CCCC(=O)NCC(C)C`, the inhibitory constant (Ki) in assay [2] was determined as 0.0902 µM; in assay [3] it was 0.0981 µM; in assay [1] it was 0.84 µM.
Turning to `CCCCCCC(C)(C)c1ccc([C@@H]2C[C@H](O)CC[C@H]2CCCO)c(O)c1` [CP-55940], the values for the EC50 in assay [6] and in assay [5] were 20000 µM and 0.1 µM, respectively. The compound also returned a maximal response (Emax) in assay [4] of 145%.
`CCCCC/C=C\C/C=C\C/C=C\C/C=C\CCCC(=O)N[C@H](C)CO` [METHANANDAMIDE] showed a maximal response (Emax) in assay [4] of 148%. The compound also showed an EC50 in assay [5] of 0.33 µM. Also, the affinity in assay [1], expressed as Ki, was 0.868 µM.
In the case of `CCCCC/C=C\C/C=C\C/C=C\C/C=C\CCCC(=O)NC[C@H](C)O`, the Ki in assay [2] was found to be 0.0356 µM; in assay [3] it was 0.11 µM; in assay [1], 0.771 µM.
As for `CCCCC/C=C\C/C=C\C/C=C\C/C=C\CCCC(=O)NCCCCl`, the Ki turned out to be 0.0256 µM in assay [2], 0.387 µM in assay [3] and 0.193 µM in assay [1].
Turning to `CCCCCCCC/C=C\CCCCCCCC(=O)N[C@H](C)CO`, the Ki in assay [2] was 19 µM; in assay [3], 33 µM; in assay [1], 26 µM.
Taken in the same sequence, the figures for `CCCCC/C=C\C/C=C\C/C=C\C/C=C\CCCC(=O)NC[C@@H](C)O` were 0.13 µM, 0.63 µM and 1.79 µM.
Taken in the same sequence, the figures for `CCCCC/C=C\C/C=C\C/C=C\C/C=C\CCCC(=O)NCCF` were 0.0267 µM, 4.64 µM and 0.908 µM.
In turn, `CCCCC/C=C\C/C=C\CCCCCCCC(=O)NCCO` [LINOLEOYLETHANOLAMIDE] displayed a Ki in assay [1] of 25 µM.
`CCCCC/C=C\C/C=C\C/C=C\C/C=C\CCCC1=N[C@H](C)CO1`: the Ki in assay [3] is 0.679 µM; in assay [1] it was 6800 µM.
In the case of `CCCCC/C=C\C/C=C\C/C=C\C/C=C\CCCC(=O)NC(C)CC` (stereo not drawn), the Ki in assay [2] stood at 0.0832 µM; in assay [3] it was 0.158 µM; in assay [1] it was 2.2 µM.
Regarding `C=CCNC(=O)CCC/C=C\C/C=C\C/C=C\C/C=C\CCCCC`, the inhibition constant (Ki) in assay [2] came to 0.00991 µM; in assay [3] it was 2.98 µM; in assay [1], 0.226 µM.
Taken in the same sequence, the figures for `CCCCC/C=C\C/C=C\CCCCCCCC(=O)N[C@H](C)CO` were 21 µM, 21 µM and 21 µM.
For the compound `CCCCC/C=C\C/C=C\C/C=C\C/C=C\CCCC(=O)N[C@@H](C)CC`, the figures for the inhibitory constant (Ki) in assay [2] and in assay [1] were 0.287 µM and 3.2 µM, respectively.
The compound `CCCCC/C=C\C/C=C\C/C=C\C/C=C\CCCC(=O)N[C@@H](C)CO` returned a Ki in assay [1] of 8.22 µM.
With `CCCCC/C=C\C/C=C\C/C=C\C/C=C\CCCCNC(=O)COC(C)=O`, the Ki in assay [3] was 0.419 µM; in assay [1], more than 10 µM.
Consider `CCCCC/C=C\C/C=C\C/C=C\C/C=C\CCCC(=O)NC(C)(C)C`, for which the Ki in assay [2] is 0.0512 µM; in assay [3], 0.105 µM; in assay [1], 1.14 µM.
With `CCCCCCCC/C=C\CCCCCCCC(=O)NCCO` [OLEOYLETHANOLAMIDE], the figures for the Ki in assay [3] and in assay [1] were 44 µM and 31 µM, respectively.
